A selection: hits, their analogues and other compounds. The true share with any hit is near 1.6%.
TDP2 inh: blocks human TDP2 phosphodiesterase activity; recombinant TDP2, T5PNP hydrolysis, p-nitrophenol absorbance 415 nm; hit rate 0.34% among 370,000; O95551; inhibition, % at 12.8 µM;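 active = inhibition above the mean of all tested compounds plus 3 SD, set per campaign, cut at about 25% in these data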;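 note: 0% = DMSO with enzyme and 100% = buffer with substrate but no TDP2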
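Test system: Human TDP2 enzyme | Reagent: 5 mM T5PNP | Compound dosing: 12.8 µM single point, 1% DMSO | Incubation: Enzyme reaction with compound for 2 h at 37 °C | Technique: p-Nitrophenol epi absorbance | Read-out: % inhibition relative to enzyme-containing and enzyme-free wells | Benchmarks: High control without enzyme, low control DMSO plus TDP2 | Replicates: Singlicate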
MBD2 DNA inh: inhibitors of human MBD2 binding to methylated oligonucleotide. Q9UBB5. TR-FRET. inhibition, % at 4.4 µM. hit rate 0.31% among 370,000; in the data active = inhibition above about 13%
UHRF1 MBD2 ctr: human UHRF1 methylated DNA binding inhibitors; Q96T88; UHRF1 binding to methylated oligo, TR-FRET; inhibition, % at 4.4 µM; hit rate 0.75% among 370,000; AID 687016; in the data active = inhibition above about 21%;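 note: UHRF1 SRA domain binding a hemimethylated CpG hairpin DNA probe; 0% = median of test compound wells and 100% = reference inhibitor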
Target sequence (Q96T88 whole entry, looked up, the tested form may be a part): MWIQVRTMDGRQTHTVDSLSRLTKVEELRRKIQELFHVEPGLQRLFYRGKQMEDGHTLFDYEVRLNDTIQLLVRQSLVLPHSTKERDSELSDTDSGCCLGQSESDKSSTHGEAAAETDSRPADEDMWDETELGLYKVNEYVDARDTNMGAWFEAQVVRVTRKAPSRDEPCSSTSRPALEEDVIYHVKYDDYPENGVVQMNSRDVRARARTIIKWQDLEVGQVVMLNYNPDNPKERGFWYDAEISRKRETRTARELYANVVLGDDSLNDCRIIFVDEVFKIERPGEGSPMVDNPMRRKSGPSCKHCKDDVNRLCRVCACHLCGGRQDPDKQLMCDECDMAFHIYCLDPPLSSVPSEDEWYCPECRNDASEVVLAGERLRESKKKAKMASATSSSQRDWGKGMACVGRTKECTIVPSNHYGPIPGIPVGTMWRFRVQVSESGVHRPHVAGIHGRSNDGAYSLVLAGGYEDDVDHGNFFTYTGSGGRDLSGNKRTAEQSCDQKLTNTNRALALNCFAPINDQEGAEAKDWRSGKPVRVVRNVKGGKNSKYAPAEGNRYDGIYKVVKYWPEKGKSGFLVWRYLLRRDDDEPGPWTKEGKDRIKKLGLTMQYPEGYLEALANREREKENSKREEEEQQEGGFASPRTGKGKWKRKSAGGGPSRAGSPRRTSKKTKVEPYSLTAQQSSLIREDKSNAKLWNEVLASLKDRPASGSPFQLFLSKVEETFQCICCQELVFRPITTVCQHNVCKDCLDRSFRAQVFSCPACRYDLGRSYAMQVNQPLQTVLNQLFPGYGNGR
LEDGF integ inh: blocks HIV-1 LEDGF/p75-dependent DNA integration; TR-FRET IN-LEDGF/p75 DNA integration, Eu/Cy5; inhibition, % at 3.7 µM; hit rate 0.64% among 370,000; AID 743269;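 active = inhibition above the screen-wide mean plus 3 SD, cut at about 13% in these data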;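 note: signal is the Cy5 over europium emission ratio at 671 and 618 nm; 0% = plate median of compound wells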
The depositor's hits bear a star.

SMILES | TDP2 inh | MBD2 DNA inh | UHRF1 MBD2 ctr | LEDGF integ inh
CSc1ccc(CN(C)CC(=O)Nc2ccccc2C(=O)NC2CC2)cc1 | 4 | -2 | -2 | -3
COc1ccc(CNC2CCC23CCC(C)CC3)cc1OC (stereo not drawn) | -2 | 2 | -2 | -3
O=C(CCS(=O)(=O)c1cc2c(cc1Cl)NC(=O)CO2)NCc1ccccc1 | -15 | 2 | 5 | -2
CN(C)NC(=S)Nc1ccc2nc(-c3ccccn3)c(-c3ccccn3)nc2c1 | 5 | 0 | 7 | 0
COC(=O)C[C@H]1CC[C@@H]2[C@H](COc3ccc(NC(=O)c4cccc(F)c4)cc3C(=O)N2C)O1 | 5 | 0 | 2 | 0
COCc1[nH]nc2c1C(c1cccc(C(F)(F)F)c1)N(c1ccccc1)C2=O (stereo not drawn) | 0 | -1 | 0 | -4
O=C(Nc1cccc(S(=O)(=O)N2CCOCC2)c1)c1ccc2ccccc2n1 | -16 | 1 | 22* | -5
CC(NCC(O)c1ccc([N+](=O)[O-])cc1)C12CC3CC(CC(C3)C1)C2 (stereo not drawn) | 5 | -4 | 22* | 4
Nc1[nH]c(C(=O)c2ccc(Br)cc2)c(-c2ccccc2)c1C(=O)NCCc1c[nH]c2ccccc12 | -9 | -5 | -1 | 6
O=C(O)C1CCN(C(=O)CSc2nc3ccccc3s2)CC1 | -6 | -3 | 0 | 0
O=C1N=C(N2CCCC2C(=O)O)S/C1=C\c1ccco1 (stereo not drawn) | 10 | -4 | 16 | 27*
O=S1(=O)CCOCCCN1Cc1ccccc1F | 6 | -3 | 41* | 1
CC(C)N(CC#CCC(O)(c1ccccc1)c1ccccc1)CCO | -8 | -2 | 26* | 5
CC(C)C[C@H]1COc2cc(Br)ccc2S(=O)(=O)N1Cc1cn(Cc2ccc(Br)cc2)nn1 | -5 | -2 | 1 | 4
COC(=O)COc1cc(Cl)c(C=O)cc1OC | 11 | 0 | -1 | 4
Cc1cc(C)cc(C(=O)NCCn2cc(SCC(=O)N3CCOCC3)c3ccccc32)c1 | -21 | 2 | 38* | 2
COc1cccc(/C=N/N2CCOCC2)c1O | 0 | 0 | -1 | 1
CCOc1ccc(CN(C)Cc2cc(=O)oc3cc(C)c(Cl)cc23)cc1 | 0 | 2 | 0 | -6
O=C1CC(=O)Nc2cc(S(=O)(=O)NCc3cccs3)ccc2N1 | 8 | 9 | 24* | -1
O=C(NCc1ccc(Cl)cc1)C1C2C=CC3(CN(Cc4ccccc4)C(=O)C13)O2 (stereo not drawn) | -4 | -1 | 4 | 4
CC(Sc1nccn1C)C(=O)NC1(C#N)CCCCC1 (stereo not drawn) | 0 | 0 | 0 | 4
CC1(c2nnnn2Cc2ccccc2)CCC(=O)N1CCc1ccc(O)cc1 (stereo not drawn) | 3 | 6 | 24* | -2
CC(C)C[C@@H]1COc2cccc(N3CCCC3)c2S(=O)(=O)N1C | 4 | 0 | -3 | 3
COc1ccccc1COCC(O)CN(Cc1ccco1)Cc1ccccc1O (stereo not drawn) | -1 | 1 | 25* | -1
N#Cc1ccc(OCCCN2CCC(C(O)(C3=CCCC3)c3ccccc3)CC2)cc1 (stereo not drawn) | 1 | -1 | 1 | 4
SMILES | TDP2 inh | MBD2 DNA inh | UHRF1 MBD2 ctr | LEDGF integ inh
CN(Cc1ccccc1)C(=O)C1CCC(CNS(=O)(=O)c2cccc3cccnc23)CC1 (stereo not drawn) | -4 | 4 | 32* | -1
CSCCC(NC(=O)c1ccccc1Cl)C(=O)N1CCCCC1 (stereo not drawn) | 7 | 1 | 41* | -2
COc1ccc(C(C)(O)c2nc(-c3ccc4ccccc4c3)cs2)cc1 (stereo not drawn) | -3 | -7 | 34* | 4
O=C(Nc1ccc(-c2nc3ncccc3o2)cc1)c1ccc([N+](=O)[O-])o1 | 12 | -2 | 40* | 5
COc1ccc(NC(=O)C2CCN(c3ncnc4c3nc3n4CCCCC3)CC2)c(OC)c1 | -1 | -4 | 0 | 0
FC(F)(F)c1cccc(N2CCN(Cc3cccnc3)CC2)c1 | 7 | 0 | -2 | 1
COc1ccc(NC(C)=O)cc1NC(=O)CSc1nnc(-c2ccccc2)n1N | 18 | 13 | 26* | 0
COC(=O)[C@]12C[C@H](CC(=O)N3CCC(c4ccccc4)CC3)C(=O)N(Cc3ccco3)C1=C[C@H](C(C)C)O[C@@H]2C1CC1 | -6 | 2 | -3 | 4
CC(C)NC(=S)Nc1ccc2cn[nH]c2c1 | -8 | 8 | 23* | 1
COc1cccc(CN2CC(C(=O)N(C)Cc3nc4ccc(F)cc4[nH]3)CCC2=O)c1 (stereo not drawn) | 1 | 0 | 25* | 0
CCOC(=O)[C@@]12CCCC3=C1N(CCC3)C(=O)[C@H]2CC(=O)NCCCCc1ccccc1 | -5 | 3 | -1 | 10
CC(C)(C)c1ccc(OCCCN2CCCC2)cc1 | -12 | 3 | 24* | -1
Cc1c(CC(=O)O)c(=O)oc2cc3oc4c(c3cc12)CCCC4 | 1 | 0 | 26* | -2
Cc1cccc(NC(=O)CN(C)S(=O)(=O)c2cccc3cccnc23)c1C | -3 | 1 | 0 | 1
COC(=O)Nc1ccc(OCc2ccccc2)cc1 | 4 | -6 | 0 | 1
COc1cc(-c2ccc(Nc3ccccc3C(=O)O)c(OC)c2)ccc1Nc1ccccc1C(=O)O | 3 | 8 | 22* | 9
CCCCSc1nc2c([nH]1)c(=S)n(C)c(=O)n2C | -3 | -6 | -3 | -1
O=C(CN1CCCCCC1)Nc1cccc([N+](=O)[O-])c1 | 12 | -3 | 0 | 2
Cn1c(=O)cc(Nc2ccccc2)[nH]c1=O | -1 | -2 | -2 | -1
Cc1cccc(C(=O)NNC(=O)c2ccc(Br)cc2)c1 | 1 | 11 | 21* | -1
NC(=O)c1ccc(N=C2C(=O)Nc3ccc([N+](=O)[O-])cc32)cc1 | 44* | -10 | 8 | 4
COc1ccc2nccnc2c1[N+](=O)[O-] | -1 | -6 | 30* | 5
[S-]C(=Nc1ccc(Cl)cc1)N[n+]1ccccc1 | 9 | -2 | 58* | -1
O=C(Nc1ccccc1[N+](=O)[O-])NC1CCCCN(Cc2ccc(Cl)cc2)C1=O (stereo not drawn) | -2 | 3 | 0 | -4
Cc1ccc2c(c1)N(CCCC(=O)N(C)Cc1ccccc1F)C(=O)CO2 | -8 | 3 | 4 | 4
O=C(COc1cccnc1[N+](=O)[O-])NC1CCS(=O)(=O)C1 (stereo not drawn) | -6 | 8 | 26* | 3
CNC(=S)N/N=C/c1ccc(-c2cccc(C(=O)O)c2)o1 | 9 | 0 | -1 | 4
O=C(Nc1ccccc1)c1ccccc1NC(=O)c1ccccc1C(=O)O | 17 | -2 | 28* | -1
CC(=O)N1C[C@@H](CO)[C@@H](N(C)C(=O)/C=C/c2ccccc2)C[C@H]1c1ccccc1 | -7 | 2 | 0 | -2

Screens as filed in PubChem.
